MT stabilizer: microtubule stabilizers in HeLa cells | HeLa tubulin immunostaining HCS, 24 h; share of cells brighter than vehicle mean+2SD | 0.83% of 200,000 active | AID 2205 | % tubulin-high responders, % at 10 µM;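 active = plate Z-score above 3 for both tubulin-high and condensed-nucleus cell shares, with cell loss under 80%, at 10 µM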;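 also: anti alpha tubulin signal scored within the nucleus-defined area of each cell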
ROMK primary: human ROMK K+ channel modulation, primary screen; Tet-inducible ROMK, thallium flux fluorescence; actives lie on both sides; B-score at 10 µM; 2% of 130,000 active; AID 1918;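 active = signal ratio slope over the read window, or its plate-corrected B-score, at least 3 SD from the plate mean, either direction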;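 also: B-score of the F/F0 ratio slope over 7 to 12 s after thallium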
Target sequence (P48048 whole entry, looked up): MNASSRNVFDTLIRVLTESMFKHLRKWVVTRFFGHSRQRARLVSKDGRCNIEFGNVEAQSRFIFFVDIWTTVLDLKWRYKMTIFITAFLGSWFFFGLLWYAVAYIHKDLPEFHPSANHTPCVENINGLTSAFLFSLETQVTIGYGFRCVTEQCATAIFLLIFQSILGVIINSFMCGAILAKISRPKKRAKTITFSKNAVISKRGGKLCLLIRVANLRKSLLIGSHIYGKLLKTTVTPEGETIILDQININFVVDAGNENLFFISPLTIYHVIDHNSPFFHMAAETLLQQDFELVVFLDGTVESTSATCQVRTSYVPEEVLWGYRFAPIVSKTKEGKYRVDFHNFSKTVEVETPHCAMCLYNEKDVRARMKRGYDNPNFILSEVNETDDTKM
b-catenin transl: beta-catenin nuclear translocation modulation; AID 1665; nuclear translocation activity, % at 5 µM; 0.3% of 190,000 active; HeLa beta-catenin nuclear translocation, immunofluorescence imaging;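 active = nuclear translocation activity above 50% at 5 µM, with a well cell count of 50 or more; inconclusive = wells under 50 cells across six images, flagged as toxic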;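 also: per-cell ratio of nuclear to cytoplasmic median beta-catenin stain intensity; plate controls were DMSO negative control for no effect and GSK-3 inhibitor IX positive control for full effect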
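Signal – beta-catenin immunofluorescence imaging with DAPI · Test system – human HeLa cell line · Dosing – 5 µM primary single dose, 0.1% DMSO, 0.02–20 µM confirmation series · Measure – % activation, nuclear-to-cytoplasmic median beta-catenin signal ratio per cell · Incubation – 24 h compound exposure at 37°C, 5% CO2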
Redox H2O2 prof: compounds producing H2O2 with reducing agent – biochemical, NIH compound library profiling, artefact control for MLSCN library redox annotation, primary screen. DTT-dependent redox cycling H2O2, phenol red/HRP absorbance; 100% = 100 µM peroxide control, 0% = buffer. activation, % at 10 µM. 0.03% of 200,000 active;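 active = activation of at least 50% relative to the plate's high and low controls in the primary single-dose screen; inactive = activation below 50%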;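 also: compound incubated with DTT at 0.8 mM final as the reducing agent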
Cl transport mod: KCC2 (human) Cl- transport modulation | Q9H2X9 | KCC2 cells, thallium flux FluoZin-2 fluorescence | B-score of Tl+ flux slope (higher = more flux/activation; lower = inhibition) at 10 µM | 2.2% of 190,000 active | AID 1456;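 active = thallium flux slope and its plate-corrected score both differing from the plate sample mean at a set confidence after two filtering rounds, in either direction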;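 also: slope of fluorescence scaled to starting intensity during 10 to 20 s after thallium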
ROMK hit retest: confirmation of human ROMK potassium channel modulators; shares compounds with ROMK primary; ROMK thallium flux, fluorescence ratio; active compounds read low; normalized thallium flux (F/F0 slope) at 10 µM; 54% of 3,000 active; AID 1917;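 active = Flux at 10 µM at least 3 SD below or above vehicle control mean in one or both replicates; inconclusive = no clear call, values can overlap the other calls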
* = called active by the depositor; ? = inconclusive; . = no result given. Only some compounds are listed: those with a hit (about 3.7% of all), similar ones and a draw of the others.

SMILES	MT stabilizer	ROMK primary	b-catenin transl	Redox H2O2 prof	Cl transport mod	ROMK hit retest
CCN1CCc2c(C#N)c(N3CCCCC3)nc(NCc3ccccc3)c2C1	2.0	-2.57*	-1.3	3.8	0.663	0.0655*
Cc1ccc2cc(CN(Cc3ccc4c(c3)OCO4)Cc3nnnn3Cc3ccco3)c(=O)[nH]c2c1C	4.0	-4.15*	-0.3	-0.3	-0.664	?
c1ccc2c(-c3cc(C4CCNCC4)[nH]n3)cccc2c1	3.4	-4.38*	3.6	-0.7	0.0459	0.0643*
O=C(/C=C/c1ccccc1Cl)c1cccnc1	1.2	-7.35*	.	0.3	-0.372	0.044*
Cn1c(-c2ccc(F)cc2)cnc1NCc1ccccc1	8.5	-1.29	0.6	-3.5	-0.128	.
O=CNC(Cc1ccccc1)C(=O)O (stereo not drawn)	2.9	2.15*	.	0.4	0.0428	0.0754
CCOc1ccccc1CNC(=O)c1ccc(Sc2ccc(Cl)cc2)c(NC(C)=O)c1	2.9	-0.313	-3.3	0.1	-0.0588	.
Cc1ccc(Cn2c(=N)n(CC(=O)c3ccccc3)c3ccccc32)cc1	2.4	-5.15*	1.6	-0.4	0.048	0.0516*
COc1ccc(S(=O)(=O)N2CCC(C(=O)Nc3c(F)cccc3F)CC2)cc1	1.4	.	0.7	-1.5	.	0.0728
CCCC1(C(=O)OC)NC(c2cccc(F)c2)C2C(=O)N(CC)C(=O)C21 (stereo not drawn)	2.9	.	2.6	-0.4	1.63	0.0713
CCCCOc1ccccc1C1CC(=O)NC2=C1C(=O)CCC2 (stereo not drawn)	48.4*	4.65*	109.0*	2.0	0.437	0.0893
O=C1/C(=C/c2cccnc2)CC/C1=C\c1cccnc1	2.8	-0.0398	0.2	-0.4	-0.174	.
Cc1ccc(NC(=O)c2ccc(Nc3ccccc3F)nc2)cc1	3.5	2.72*	-2.3	0.1	-0.393	0.0814
Brc1ccc(NCc2cccc3ccccc23)nc1	1.7	0.0833	0.4	0.2	.	.
COc1cccc(CC2(CO)CCCN(Cc3c(C)cc(C)cc3-n3cccn3)C2)c1 (stereo not drawn)	3.8	-3.65*	-1.4	-1.2	-1.34	0.0549*
CCOc1ccc(S(=O)(=O)N(C)CCO)cc1-c1nc2c(C(C)(C)C)nn(C)c2c(=O)[nH]1	2.7	-4.31*	-0.5	-1.0	.	0.0475*
Cc1ccc2c(Cl)cc(Cl)c(OCC(=O)Nc3cccc(S(N)(=O)=O)c3)c2n1	2.3	.	4.5	0.1	2.41	.
Cc1ccc(Cn2c(O)c(N=NC(=S)Nc3ccccc3F)c3cc(S(=O)(=O)N4CCOCC4)ccc32)cc1	3.8	-0.297	0.9	-0.8	6.66	.
CC(C)(C)C(=O)Nc1nnc(SCC(=O)NCc2ccco2)s1	3.1	.	1.2	0.4	0.479	.
CCOc1ncccc1C(=O)N1CCN(c2cc(Cl)ccc2C)CC1	10.5	3.28*	84.3*	-0.9	0.124	0.0805
O=C(CCNC(=O)c1ccccc1Cl)Nc1nc(-c2ccc3ccccc3c2)cs1	4.2	-0.548	.	.	-0.862	.
CCOc1ccc2oc(-c3ccccc3)c(C(=O)N3CCN(C)CC3)c2c1	2.5	.	-4.0	2.1	-0.888	?
Cc1ccc(NC(=O)COC(=O)CCc2ccc(S(=O)(=O)N3CCOCC3)cc2)c(C)c1	2.3	0.573	-3.9	-0.6	0.694	.
Cc1ccc(/C=C2/NC(=O)N(Cc3ccccc3)C2=O)s1	2.0	.	1.5	-3.4	-1.22	.
COC(=O)c1c(NC(=O)Cn2cnc([N+](=O)[O-])n2)sc2c1CCC(C)C2 (stereo not drawn)	2.0	.	4.5	-0.6	-0.158	.
SMILES	MT stabilizer	ROMK primary	b-catenin transl	Redox H2O2 prof	Cl transport mod	ROMK hit retest
Cc1csc2c(SCC(=O)NNC(=O)C(Cl)Cl)ncnc12	.	.	-1.7	.	-0.701	.
Cc1ccc(C2SCCN2C(=O)c2ccc([N+](=O)[O-])cc2)cc1 (stereo not drawn)	2.2	-0.385	-0.6	0.3	0.178	.
Fc1ccc(N2CCN(c3ncnc4c3nnn4Cc3ccccc3Cl)CC2)cc1	2.0	-2.65*	.	-0.4	0.597	0.0662*
O=C(Nc1nnc(-c2ccccc2F)s1)C1CCN(S(=O)(=O)c2ccc(Cl)cc2)CC1	2.3	.	-3.2	0.3	0.095	0.0783
O=C(CN1C(=O)NC2(CCSC2)C1=O)NCc1ccccc1 (stereo not drawn)	3.3	0.159	-0.6	0.1	0.661	.
CN1C(=O)c2ccccc2C(C(=O)O)C1c1cccc(Cl)c1 (stereo not drawn)	2.0	1.57*	-2.8	1.4	-0.0723	0.0773
COc1cccc(NC(=O)N2CCN(c3nc(-c4cccc(OC)c4)cs3)CC2)c1	.	.	1.3	.	-2.22	0.0678*
CC1CCC(C(C)C)C(OC(=O)Cn2c(-c3ccc(Cl)cc3)[n+](C)c3ccccc32)C1 (stereo not drawn)	.	-7.95*	0.1	.	0.962	0.0425*
CCOC(=O)c1n[nH]c2ccccc12	4.6	2.2*	-1.5	-0.2	-0.4	0.0731
Cc1[nH]n(-c2ccc(C(=O)O)cc2)c(=O)c1CCO	1.6	3.75*	-0.1	1.7	0.996	0.0812
O=C(CSc1nnc(Cn2c(=O)sc3ccccc32)n1CCc1ccccc1)N1CCCC1	4.2	.	-2.3	-1.0	0.63	0.0777
COc1cc2c(cc1OC)C(C)N(C(=S)Nc1ccccc1)CC2 (stereo not drawn)	4.6	.	-0.5	0.2	0.392	.
CCOC(=O)c1c(C)n(-c2ccccc2)c2ccc(O)c(CN(C)C)c12	4.3	-1.8*	-1.6	-2.0	-0.455	?
CC1=NOC(=O)/C1=C\c1ccc(-c2cc(Cl)ccc2Cl)o1	1.0	-3.7*	.	3.2	0.815	?
N#Cc1c(C(F)(F)F)cc(-c2cccs2)nc1SCc1ccc(Cl)nc1	4.0	.	-3.6	-1.3	.	.
CCCn1c(=N)n(CC(=O)c2ccc([N+](=O)[O-])cc2)c2ccccc21	4.1	-4.36*	0.9	-0.8	.	0.0716
COc1cc(C(=O)N/N=C(\C)Cc2ccccc2)cc(OC)c1OC	2.9	0.037	-0.7	0.1	0.127	.
CCCc1ccc(Oc2cn[nH]c2-c2ccc(O)c(C)c2O)cc1	4.0	-4.04*	4.5	-2.8	0.269	0.0584*
CCOC(=O)c1c(NC(=O)C2C3C=CC(C3)C2C(=O)O)sc2c1CC(C)CC2 (stereo not drawn)	3.2	2.2	0.3	-0.1	-1.52	.
O=C(c1ccco1)N1CCN(c2ncnc3c2nnn3Cc2ccccc2Cl)CC1	0.8	-5.06*	0.3	0.0	0.407	0.0701
CCCCCNC(=O)c1ccc2c(=O)[nH]c3c(C(=O)NCC4CCCO4)sc(=S)n3c2c1 (stereo not drawn)	1.3	-0.0087	-2.8	0.3	-1.8	.
O=C(CCCCn1c(=O)[nH]c2ccsc2c1=O)NCCc1ccccc1	4.8	0.0625	-1.5	-1.4	-0.485	.
Clc1cccc(-c2cc3nc4c(c(N5CCOCC5)n3n2)CCCC4)c1	2.3	-3.91*	1.8	-0.3	-0.172	0.0637*
CCCCc1cc(=O)oc2cc(C)cc(O)c12	2.5	.	0.3	13.2	-2.81	0.0542*
Cc1cc(C(=O)NCC23CC4CC(CC(C4)C2)C3)c(C)o1	1.7	-0.241	0.6	0.3	-0.288	.
CCC(OCC(O)CN1CCN(CCN2C(=O)c3cccc4cccc(c34)C2=O)CC1)c1ccccc1 (stereo not drawn)	3.7	-3.63*	1.4	-0.8	0.0466	0.0587*
FC(F)(F)COc1ccc(-c2nnc(SCc3ccccc3)o2)cn1	.	.	0.0	.	1.26	.
Cc1cc(C)cc(NC(=S)NCc2cccs2)c1	5.1	-1.17	-0.8	0.1	-0.00368	.
O=c1c(C=NCCN2CCNCC2)c(-c2ccccc2)[nH]n1-c1ccc([N+](=O)[O-])cc1	1.5	-1.81	0.6	-1.4	1.45	.

Screening data from PubChem BioAssay.
